Assays:
Plasmodium falciparum [1] = assay: Antiplasmodial activity against chloroquine-sensitive Plasmodium falciparum T9-96; assay type: functional, organism-based
Plasmodium falciparum [2] = assay: Antiplasmodial activity against chloroquine-resistant Plasmodium falciparum K1; assay type: functional, organism-based
KB = assay: Cytotoxicity against human KB cells after 48 hrs by MTT assay; assay type: cell-based
Method in brief: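 Human KB cells (0.5 × 10^6 viable cells/mL in RPMI 1640 with 20% FCS) added to compound diluted in RPMI 1640 from […] DMSO stocks; 48 h at 37 °C. MTT (5 mg/mL) added for 15 min, supernatant discarded, cells solubilised in DMSO plus Sørensen's glycine buffer pH 10.5; OD read at 570 nm; IC50 by curve fitting.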

Plasmodium falciparum [3] = assay: Selectivity for Plasmodium falciparum K1 to Plasmodium falciparum T9-96 as IC50 ratio; assay type: functional

CC[C@@H]1CN2CC[C@@]34C(=Nc5ccccc53)[C@@H](CO)[C@H]1C[C@H]24
IC50 (Plasmodium falciparum [1]): 35.4 µM | IC50 (Plasmodium falciparum [2]): 27.3 µM | IC50 (KB): > 40 µM

CC[C@@H]1C[N+]2([O-])CC[C@]34c5ccccc5N[C@H]3[C@@H](CO)[C@H]1C[C@@H]42 (some centres undefined)
IC50 (Plasmodium falciparum [1]): > 40 µM | IC50 (Plasmodium falciparum [2]): > 40 µM | IC50 (KB): > 40 µM

CCN(CC)CCCC(C)Nc1ccnc2cc(Cl)ccc12 (centres undefined) [CHLOROQUINE]
IC50 (KB): 20.4 µM

CCc1ccc2c3[nH]c4ccccc4c3cc[n+]2c1.[Cl-] [FLAVOPEREIRINE]
IC50 (Plasmodium falciparum [1]): 1.83 µM | IC50 (Plasmodium falciparum [2]): 11.5 µM | Ratio IC50 (Plasmodium falciparum [3]): 6.3 | IC50 (KB): 10.7 µM

CC[C@@H]1CN2CC[C@]34c5ccccc5N[C@H]3[C@@H](CO)[C@H]1C[C@H]24 [GEISSOSCHIZOLINE]
IC50 (Plasmodium falciparum [1]): > 40 µM | IC50 (Plasmodium falciparum [2]): > 40 µM | IC50 (KB): > 40 µM

— ChEMBL document CHEMBL1159310, “Indole and beta-carboline alkaloids from Geissospermum sericeum” (J Nat Prod, 2002)
